Reference: ChEMBL document CHEMBL1687738, “Effect of Candida glabrata FKS1 and FKS2 mutations on echinocandin sensitivity and kinetics of 1,3-beta-D-glucan synthase: implication for the existing susceptibility breakpoint” (Antimicrob Agents Chemother, 2009)
pIC50: −log10 of the molar value. ≈ marks a conversion by molar mass, not a printed value. Starred links: 1 amine or outer side, 2 acyl side, 3 side chain; linkers in the order of their positions; H or OH if unused. Positions of bridges follow the written chain, without caps; N, C: chain ends. Non-standard residues stand in square brackets, D forms with d. Residues, ends and D or L forms follow the SMILES beside them. *: point of attachment. hTyr(3S-OH,4S-OH,3'-OSO3H) = N[C@H](C(=O)O)[C@H](O)[C@@H](O)c1ccc(O)c(OS(=O)(=O)O)c1; pTerphenylCO(4''-OnC5H11) = CCCCCOc1ccc(-c2ccc(-c3ccc(C(=O)*)cc3)cc2)cc1; Orn(4R-OH,5R-OH) = O=C([C@H](C[C@@H](O)[C@@H](O)N[*:3])N[*:1])[*:2]; hTyr(3S-OH,4S-OH) = N[C@H](C(=O)O)[C@H](O)[C@@H](O)c1ccc(O)cc1; Pro(3S-OH,4S-Me) = C[C@H]1CN[C@H](C(=O)O)[C@H]1O; X1 = CCCCCOc1ccc(-c2cc(-c3ccc(C(=O)*)cc3)no2)cc1; Gln(3R-OH) = NC(=O)C[C@@H](O)[C@H](N)C(=O)O; Hyp = O=C(O)[C@@H]1C[C@@H](O)CN1

Key:
[1] = tested on: Nakaseomyces glabratus; assay: Antifungal activity against Candida glabrata isolate 3168 expressing wild type Fks1p and Fks2p by CLSI method; type: functional
In short: (§1)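 Broth microdilution MIC per CLSI M27-A3 in RPMI 1640 medium without serum. Caspofungin and micafungin stocks in sterile water; anidulafungin stock in 100% DMSO; stocks kept at −86°C.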

[2] = tested on: Nakaseomyces glabratus; assay: Antifungal activity against Candida glabrata isolate 42997 expressing Fks1p F625S mutant and wild type Fks2p by CLSI method; type: functional; in short: as §1
[3] = tested on: Nakaseomyces glabratus; assay: Antifungal activity against Candida glabrata isolate 5847 expressing Fks1p S629P mutant and wild type Fks2p by CLSI method; type: functional; in short: as §1
[4] = tested on: Nakaseomyces glabratus; assay: Antifungal activity against Candida glabrata isolate 21900 expressing Fks1p D632G mutant and wild type Fks2p by CLSI method; type: functional
[5] = tested on: Nakaseomyces glabratus; assay: Antifungal activity against Candida glabrata isolate 42971 expressing Fks1p D632Y mutant and Fks2p R1377STOP mutant by CLSI method; type: functional; in short: as §1
[6] = tested on: Nakaseomyces glabratus; assay: Antifungal activity against Candida glabrata isolate 42031 expressing wild type Fks1p and Fks2p D666E mutant by CLSI method; type: functional; in short: as §1
[7] = tested on: Nakaseomyces glabratus; assay: Antifungal activity against Candida glabrata isolate 234 expressing wild type Fks1p and Fks2p F659V mutant by CLSI method in presence of 50% human serum; type: functional
In short: (§2)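 Broth microdilution MIC per CLSI M27-A3 in RPMI 1640 supplemented with 50% serum. Caspofungin and micafungin stocks in sterile water; anidulafungin stock in 100% DMSO; stocks kept at −86°C.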

[8] = tested on: Nakaseomyces glabratus; assay: Antifungal activity against Candida glabrata isolate 3830 expressing wild type Fks1p and Fks2p S663P mutant by CLSI method in presence of 50% human serum; type: functional; in short: as §2
[9] = tested on: Nakaseomyces glabratus; assay: Antifungal activity against Candida glabrata isolate 42031 expressing wild type Fks1p and Fks2p D666E mutant by CLSI method in presence of 50% human serum; type: functional; in short: as §2
[10] = tested on: Nakaseomyces glabratus; assay: Antifungal activity against Candida glabrata isolate 5416 expressing wild type Fks1p and Fks2p W1375L mutant by CLSI method in presence of 50% human serum; type: functional; in short: as §2
[11] = Inhibition of Candida glabrata isolate 3168 wild type 1,3-beta-D-glucan synthase; design: species or system Nakaseomyces glabratus
In short: (§3)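 Cells grown in YPD broth at 35°C with vigorous shaking to early stationary phase. Membrane protein extracted and glucan synthase partially purified by product entrapment. Filtration polymerization assay measured [3H]glucose incorporation into product, started by adding enzyme. Echinocandin serial dilutions spanned 0.01–10,000 ng/ml, with 1% DMSO controls for anidulafungin. IC50 from variable-slope sigmoidal fit.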

[12] = biological target: 1,3-beta-glucan synthase component FKS1 (Candida glabrata, UniProt E2GKZ4, S629P); assay: Inhibition of Candida glabrata isolate 5847 1,3-beta-D-glucan synthase Fks1p S629P mutant/wild type Fks2p; design: species or system Nakaseomyces glabratus; in short: as §3
[13] = biological target: 1,3-beta-glucan synthase (Candida glabrata, UniProt F5BCZ9, S663P); assay: Inhibition of Candida glabrata isolate 3830 1,3-beta-D-glucan synthase wild type Fks1p/Fks2p S663P mutant; design: species or system Nakaseomyces glabratus; in short: as §3
[14] = biological target: 1,3-beta-glucan synthase (Candida glabrata, UniProt F5BCZ9, D666G); assay: Inhibition of Candida glabrata isolate 41400 1,3-beta-D-glucan synthase wild type Fks1p/Fks2p D666G mutant; design: species or system Nakaseomyces glabratus; in short: as §3
Sequence of 1,3-beta-glucan synthase (Candida glabrata, UniProt F5BCZ9, D666G) (F5BCZ9 entry or part of it D666G): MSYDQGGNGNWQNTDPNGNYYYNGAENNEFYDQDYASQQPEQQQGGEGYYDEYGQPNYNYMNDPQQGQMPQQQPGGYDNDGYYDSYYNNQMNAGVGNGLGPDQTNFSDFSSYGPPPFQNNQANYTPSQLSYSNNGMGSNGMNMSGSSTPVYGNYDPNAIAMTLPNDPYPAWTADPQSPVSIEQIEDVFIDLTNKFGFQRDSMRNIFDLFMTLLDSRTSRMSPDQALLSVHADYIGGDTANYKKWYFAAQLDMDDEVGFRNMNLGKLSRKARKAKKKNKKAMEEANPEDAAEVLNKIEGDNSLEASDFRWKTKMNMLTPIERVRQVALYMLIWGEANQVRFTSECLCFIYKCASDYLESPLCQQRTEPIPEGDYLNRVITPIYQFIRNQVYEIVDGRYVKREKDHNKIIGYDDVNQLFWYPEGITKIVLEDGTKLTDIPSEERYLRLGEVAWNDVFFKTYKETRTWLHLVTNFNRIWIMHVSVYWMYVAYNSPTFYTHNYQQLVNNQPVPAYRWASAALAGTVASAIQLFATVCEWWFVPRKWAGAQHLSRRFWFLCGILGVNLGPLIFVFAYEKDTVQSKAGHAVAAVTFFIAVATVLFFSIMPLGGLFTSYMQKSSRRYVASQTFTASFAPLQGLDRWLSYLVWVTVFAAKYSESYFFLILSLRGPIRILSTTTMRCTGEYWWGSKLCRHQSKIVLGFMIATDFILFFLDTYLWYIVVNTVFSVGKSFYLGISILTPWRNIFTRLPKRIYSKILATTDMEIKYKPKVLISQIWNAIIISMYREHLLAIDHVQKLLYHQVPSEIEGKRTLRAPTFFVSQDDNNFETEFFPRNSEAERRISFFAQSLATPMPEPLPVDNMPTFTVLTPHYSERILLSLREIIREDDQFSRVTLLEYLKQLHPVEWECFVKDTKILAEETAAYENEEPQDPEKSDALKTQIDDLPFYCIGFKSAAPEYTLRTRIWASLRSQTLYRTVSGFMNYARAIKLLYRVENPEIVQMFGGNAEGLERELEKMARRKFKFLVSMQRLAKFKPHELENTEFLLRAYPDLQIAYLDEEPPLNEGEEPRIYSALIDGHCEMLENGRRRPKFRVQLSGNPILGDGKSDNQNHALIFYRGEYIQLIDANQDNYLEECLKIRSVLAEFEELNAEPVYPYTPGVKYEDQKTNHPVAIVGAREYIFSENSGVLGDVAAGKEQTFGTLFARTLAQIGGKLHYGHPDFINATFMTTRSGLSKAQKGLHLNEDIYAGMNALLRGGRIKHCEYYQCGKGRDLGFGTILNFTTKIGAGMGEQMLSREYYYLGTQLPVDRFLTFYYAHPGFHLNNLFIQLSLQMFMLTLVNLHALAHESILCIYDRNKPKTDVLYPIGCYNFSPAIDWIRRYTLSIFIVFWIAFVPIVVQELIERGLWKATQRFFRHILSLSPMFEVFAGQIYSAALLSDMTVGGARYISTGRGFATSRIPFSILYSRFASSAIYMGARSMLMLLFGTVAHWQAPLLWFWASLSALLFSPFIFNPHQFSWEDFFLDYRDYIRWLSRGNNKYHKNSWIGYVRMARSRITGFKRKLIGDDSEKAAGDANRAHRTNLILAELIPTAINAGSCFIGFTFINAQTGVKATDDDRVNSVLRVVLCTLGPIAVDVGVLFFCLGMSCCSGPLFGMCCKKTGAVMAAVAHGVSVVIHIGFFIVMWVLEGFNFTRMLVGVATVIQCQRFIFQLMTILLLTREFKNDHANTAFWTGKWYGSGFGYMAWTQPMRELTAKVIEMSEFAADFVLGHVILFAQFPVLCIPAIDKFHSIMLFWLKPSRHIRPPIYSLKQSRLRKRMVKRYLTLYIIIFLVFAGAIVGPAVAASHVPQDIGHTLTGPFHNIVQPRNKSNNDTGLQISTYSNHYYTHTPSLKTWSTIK

[15] = biological target: 1,3-beta-glucan synthase (Candida glabrata, UniProt F5BCZ9, W1375L); assay: Inhibition of Candida glabrata isolate 5416 1,3-beta-D-glucan synthase wild type Fks1p/Fks2p W1375L mutant; design: species or system Nakaseomyces glabratus; in short: as §3
Sequence of 1,3-beta-glucan synthase (Candida glabrata, UniProt F5BCZ9, W1375L) (F5BCZ9 entry or part of it W1375L): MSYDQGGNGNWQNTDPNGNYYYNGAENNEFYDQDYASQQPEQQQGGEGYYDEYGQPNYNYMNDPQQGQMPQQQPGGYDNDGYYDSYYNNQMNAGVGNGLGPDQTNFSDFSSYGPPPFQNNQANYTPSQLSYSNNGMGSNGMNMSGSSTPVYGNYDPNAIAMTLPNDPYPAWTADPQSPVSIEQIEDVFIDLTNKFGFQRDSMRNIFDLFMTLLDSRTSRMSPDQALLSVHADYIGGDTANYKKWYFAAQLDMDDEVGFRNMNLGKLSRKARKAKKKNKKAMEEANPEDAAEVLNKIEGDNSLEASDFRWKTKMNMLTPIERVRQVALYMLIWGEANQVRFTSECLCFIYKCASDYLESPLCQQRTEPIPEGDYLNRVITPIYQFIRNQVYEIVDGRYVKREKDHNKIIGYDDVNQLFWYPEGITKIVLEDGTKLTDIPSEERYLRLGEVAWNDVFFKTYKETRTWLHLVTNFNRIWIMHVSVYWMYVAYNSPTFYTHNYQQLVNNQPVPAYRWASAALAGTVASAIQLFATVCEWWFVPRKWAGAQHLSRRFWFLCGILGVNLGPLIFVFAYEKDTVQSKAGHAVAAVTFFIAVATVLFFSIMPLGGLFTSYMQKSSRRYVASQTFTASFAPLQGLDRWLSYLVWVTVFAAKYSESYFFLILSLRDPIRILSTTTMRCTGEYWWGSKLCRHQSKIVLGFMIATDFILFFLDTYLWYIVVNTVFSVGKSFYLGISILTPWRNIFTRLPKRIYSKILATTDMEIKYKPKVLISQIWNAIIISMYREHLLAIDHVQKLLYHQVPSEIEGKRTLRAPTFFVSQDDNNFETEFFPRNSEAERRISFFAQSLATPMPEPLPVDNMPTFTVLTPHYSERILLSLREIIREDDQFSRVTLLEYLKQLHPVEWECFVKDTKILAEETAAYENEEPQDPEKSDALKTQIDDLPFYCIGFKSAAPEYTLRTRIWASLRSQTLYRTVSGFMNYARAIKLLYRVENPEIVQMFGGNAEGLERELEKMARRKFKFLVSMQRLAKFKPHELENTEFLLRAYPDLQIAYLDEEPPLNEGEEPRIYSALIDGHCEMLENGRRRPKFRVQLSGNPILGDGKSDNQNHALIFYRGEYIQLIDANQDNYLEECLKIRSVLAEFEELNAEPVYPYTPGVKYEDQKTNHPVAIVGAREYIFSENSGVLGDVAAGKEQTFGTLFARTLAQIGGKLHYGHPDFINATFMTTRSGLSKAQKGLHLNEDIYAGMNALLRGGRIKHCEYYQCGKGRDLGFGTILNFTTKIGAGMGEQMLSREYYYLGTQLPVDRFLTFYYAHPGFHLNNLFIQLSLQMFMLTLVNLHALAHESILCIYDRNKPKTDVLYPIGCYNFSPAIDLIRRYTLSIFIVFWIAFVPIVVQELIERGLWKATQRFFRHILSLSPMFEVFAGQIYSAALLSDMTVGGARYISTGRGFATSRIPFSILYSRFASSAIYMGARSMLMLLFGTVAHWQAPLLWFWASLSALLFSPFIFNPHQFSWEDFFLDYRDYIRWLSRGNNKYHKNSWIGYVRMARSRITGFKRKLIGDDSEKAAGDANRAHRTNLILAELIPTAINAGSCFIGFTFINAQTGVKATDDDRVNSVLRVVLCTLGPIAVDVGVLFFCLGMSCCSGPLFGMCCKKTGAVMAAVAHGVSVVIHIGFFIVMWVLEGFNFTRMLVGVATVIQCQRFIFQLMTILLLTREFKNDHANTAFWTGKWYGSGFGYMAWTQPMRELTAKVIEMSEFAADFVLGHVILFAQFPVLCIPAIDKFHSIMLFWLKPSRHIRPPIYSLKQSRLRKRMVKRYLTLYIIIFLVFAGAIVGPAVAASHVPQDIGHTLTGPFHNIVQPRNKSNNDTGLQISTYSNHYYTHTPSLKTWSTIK

Row | SMILES | MIC [1] [µg/mL] | MIC [2] [µg/mL] | MIC [3] [µg/mL] | MIC [4] [µg/mL] | MIC [5] [µg/mL] | MIC [6] [µg/mL] | MIC [7] [µg/mL] | MIC [8] [µg/mL] | MIC [9] [µg/mL] | MIC [10] [µg/mL] | IC50 [11] [µg/mL] | pIC50 [12] | pIC50 [13] | pIC50 [14] | pIC50 [15]
1 | CCCCCOc1ccc(-c2ccc(-c3ccc(C(=O)N[C@H]4C[C@@H](O)[C@@H](O)NC(=O)[C@@H]5[C@@H](O)[C@@H](C)CN5C(=O)[C@H]([C@@H](C)O)NC(=O)[C@H]([C@H](O)[C@@H](O)c5ccc(O)cc5)NC(=O)[C@@H]5C[C@@H](O)CN5C(=O)[C@H]([C@@H](C)O)NC4=O)cc3)cc2)cc1 [ANIDULAFUNGIN] ({pTerphenylCO(4''-OnC5H11)}-[Orn(4R-OH,5R-OH)]T[Hyp][hTyr(3S-OH,4S-OH)]T[Pro(3S-OH,4S-Me)]; lactam 1-C) | 0.03 (≈ 0.0263 µM) | 2 (≈ 1.75 µM) | 4 (≈ 3.51 µM) | 1 (≈ 0.877 µM) | 4 (≈ 3.51 µM) | 1 (≈ 0.877 µM) | 8 | 8 | 4 | 4 | 0.00158 (≈ 0.00139 µM) | 5.47 | 5.45 | 6.81 | 7.13
2 | CCCCCOc1ccc(-c2cc(-c3ccc(C(=O)N[C@H]4C[C@@H](O)[C@@H](O)NC(=O)[C@@H]5[C@@H](O)[C@@H](C)CN5C(=O)[C@H]([C@H](O)CC(N)=O)NC(=O)[C@H]([C@H](O)[C@@H](O)c5ccc(O)c(OS(=O)(=O)O)c5)NC(=O)[C@@H]5C[C@@H](O)CN5C(=O)[C@H]([C@@H](C)O)NC4=O)cc3)no2)cc1 [MICAFUNGIN] (X1-[Orn(4R-OH,5R-OH)]T[Hyp][hTyr(3S-OH,4S-OH,3'-OSO3H)][Gln(3R-OH)][Pro(3S-OH,4S-Me)]; lactam 1-C) | 0.06 (≈ 0.0472 µM) | 0.5 (≈ 0.394 µM) | 2 (≈ 1.57 µM) | 0.5 (≈ 0.394 µM) | 1 (≈ 0.787 µM) | 0.25 (≈ 0.197 µM) | 8 | 8 | 4 | 2 | 0.00129 (≈ 0.00102 µM) | 6.17 | 5.69 | 7.10 | 7.40
3 | CC[C@H](C)C[C@H](C)CCCCCCCCC(=O)N[C@H]1C[C@@H](O)[C@@H](NCCN)NC(=O)[C@@H]2[C@@H](O)CCN2C(=O)[C@H]([C@H](O)CCN)NC(=O)[C@H]([C@H](O)[C@@H](O)c2ccc(O)cc2)NC(=O)[C@@H]2C[C@@H](O)CN2C(=O)[C@H]([C@@H](C)O)NC1=O [CASPOFUNGIN] | 0.06 (≈ 0.0549 µM) | 8 (≈ 7.32 µM) | 8 (≈ 7.32 µM) | 4 (≈ 3.66 µM) | 8 (≈ 7.32 µM) | 4 (≈ 3.66 µM) | 8 | 16 | 8 | 8 | 0.00179 (≈ 0.00164 µM) | 5.34 | 5.33 | 6.33 | 6.25
